Results reported in ChEMBL document CHEMBL1144979, “Combinatorial modification of natural products: synthesis and in vitro analysis of derivatives of thiazole peptide antibiotic GE2270 A: A-ring modifications” (Bioorg Med Chem Lett, 2003).
≈ marks a conversion by molar mass, not a printed value.

Key:
Format in all cases: functional
[1] = test system: Enterococcus faecium; experiment: In vitro antibacterial activity against Vancomycin-susceptible Enterococcus faecium BM4147.1
Method in brief: (§1)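 MICs by NCCLS broth dilution guidelines, modified by adding 0.02% bovine serum albumin to the growth medium; purified, resynthesized compounds tested against the expanded bacterial panel.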

[2] = test system: Enterococcus faecalis; experiment: In vitro antibacterial activity against Vancomycin-resistant Enterococcus faecalis ATCC 51299
[3] = test system: Staphylococcus aureus; experiment: In vitro antibacterial activity against methicillin sensitive Staphylococcus aureus ATCC 25923; method in brief: as §1
[4] = test system: Staphylococcus aureus; experiment: In vitro antibacterial activity against methicillin resistant Staphylococcus aureus (MRSA) ATCC 33591

| SMILES | MIC [1] [mg/L] | MIC [2] [mg/L] | MIC [3] [mg/L] | MIC [4] [mg/L] |
| --- | --- | --- | --- | --- |
| CNC(=O)C[C@@H]1NC(=O)c2csc(n2)-c2ccc(-c3nc(C(=O)NCCN=C(N)N)cs3)nc2-c2csc(n2)-c2csc(n2)C(C(O)c2ccccc2)NC(=O)CNC(=O)c2nc(sc2COC)[C@H](C(C)C)NC(=O)c2nc1sc2C (some centres not stated) | 8 (≈ 6.61 µM) | 8 (≈ 6.61 µM) | 4 (≈ 3.31 µM) | 8 (≈ 6.61 µM) |
| CNC(=O)C[C@@H]1NC(=O)c2csc(n2)-c2ccc(-c3nc(C(=O)NCCNCCO)cs3)nc2-c2csc(n2)-c2csc(n2)C(C(O)c2ccccc2)NC(=O)CNC(=O)c2nc(sc2COC)[C@H](C(C)C)NC(=O)c2nc1sc2C (some centres not stated) | 2 (≈ 1.65 µM) | 4 (≈ 3.3 µM) | 2 (≈ 1.65 µM) | 2 (≈ 1.65 µM) |
| CNC(=O)C[C@@H]1NC(=O)c2csc(n2)-c2ccc(-c3nc(C(=O)N[C@@H](CCC(=O)O)C(=O)NCCCCCC(=O)O)cs3)nc2-c2csc(n2)-c2csc(n2)C(C(O)c2ccccc2)NC(=O)CNC(=O)c2nc(sc2COC)[C@H](C(C)C)NC(=O)c2nc1sc2C (some centres not stated) |  |  | > 32 | > 32 |
| CNC(=O)C[C@@H]1NC(=O)c2csc(n2)-c2ccc(-c3nc(C(=O)NCC(O)CO)cs3)nc2-c2csc(n2)-c2csc(n2)C(C(O)c2ccccc2)NC(=O)CNC(=O)c2nc(sc2COC)[C@H](C(C)C)NC(=O)c2nc1sc2C (some centres not stated) | 0.015 (≈ 0.0125 µM) | 0.015 (≈ 0.0125 µM) | 0.125 (≈ 0.104 µM) | 0.06 (≈ 0.0501 µM) |
| CNC(=O)C[C@@H]1NC(=O)c2csc(n2)-c2ccc(-c3nc(C(=O)N[C@@H](CC(=O)O)C(=O)NCCCCCC(=O)O)cs3)nc2-c2csc(n2)-c2csc(n2)C(C(O)c2ccccc2)NC(=O)CNC(=O)c2nc(sc2COC)[C@H](C(C)C)NC(=O)c2nc1sc2C (some centres not stated) |  |  | > 32 | > 32 |
| CNC(=O)C[C@@H]1NC(=O)c2csc(n2)-c2ccc(-c3nc(C(=O)N[C@@H](CC(=O)O)C(=O)N[C@@H](CC(=O)O)C(N)=O)cs3)nc2-c2csc(n2)-c2csc(n2)C(C(O)c2ccccc2)NC(=O)CNC(=O)c2nc(sc2COC)[C@H](C(C)C)NC(=O)c2nc1sc2C (some centres not stated) |  |  | > 32 | > 32 |
| CNC(=O)C[C@@H]1NC(=O)c2csc(n2)-c2ccc(-c3nc(C(=O)N[C@@H](CCC(=O)O)C(=O)N4CCCC[C@H]4C(N)=O)cs3)nc2-c2csc(n2)-c2csc(n2)C(C(O)c2ccccc2)NC(=O)CNC(=O)c2nc(sc2COC)[C@H](C(C)C)NC(=O)c2nc1sc2C (some centres not stated) |  |  |  | 4 (≈ 2.93 µM) |
| CNC(=O)C[C@@H]1NC(=O)c2csc(n2)-c2ccc(-c3nc(C(=O)NCC[C@H](O)C(=O)O)cs3)nc2-c2csc(n2)-c2csc(n2)C(C(O)c2ccccc2)NC(=O)CNC(=O)c2nc(sc2COC)[C@H](C(C)C)NC(=O)c2nc1sc2C (some centres not stated) | 0.03 (≈ 0.0245 µM) | 0.25 (≈ 0.204 µM) | 4 (≈ 3.26 µM) | 2 (≈ 1.63 µM) |
| CNC(=O)C[C@@H]1NC(=O)c2csc(n2)-c2ccc(-c3nc(CNC(=O)NCC(O)CC(=O)O)cs3)nc2-c2csc(n2)-c2csc(n2)C(C(O)c2ccccc2)NC(=O)CNC(=O)c2nc(sc2COC)[C@H](C(C)C)NC(=O)c2nc1sc2C (some centres not stated) | 2 (≈ 1.59 µM) | > 16 | 8 (≈ 6.37 µM) | 8 (≈ 6.37 µM) |
| CNC(=O)C[C@@H]1NC(=O)c2csc(n2)-c2ccc(-c3nc(C(=O)NCCCC(=O)O)cs3)nc2-c2csc(n2)-c2csc(n2)C(C(O)c2ccccc2)NC(=O)CNC(=O)c2nc(sc2COC)[C@H](C(C)C)NC(=O)c2nc1sc2C (some centres not stated) | 0.015 (≈ 0.0124 µM) | 0.03 (≈ 0.0248 µM) | 0.25 (≈ 0.207 µM) | 0.125 (≈ 0.103 µM) |
| CNC(=O)C[C@@H]1NC(=O)c2csc(n2)-c2ccc(-c3nc(C(=O)NCC(O)C(=O)O)cs3)nc2-c2csc(n2)-c2csc(n2)C(C(O)c2ccccc2)NC(=O)CNC(=O)c2nc(sc2COC)[C@H](C(C)C)NC(=O)c2nc1sc2C (some centres not stated) | 0.5 (≈ 0.412 µM) | 1 (≈ 0.825 µM) | 4 (≈ 3.3 µM) | 4 (≈ 3.3 µM) |
| CNC(=O)C[C@@H]1NC(=O)c2csc(n2)-c2ccc(-c3nc(C(=O)NCCCN4CCOCC4)cs3)nc2-c2csc(n2)-c2csc(n2)C(C(O)c2ccccc2)NC(=O)CNC(=O)c2nc(sc2COC)[C@H](C(C)C)NC(=O)c2nc1sc2C (some centres not stated) | 0.06 (≈ 0.0479 µM) | 0.06 (≈ 0.0479 µM) | 0.125 (≈ 0.0999 µM) | 0.06 (≈ 0.0479 µM) |
| CNC(=O)C[C@@H]1NC(=O)c2csc(n2)-c2ccc(-c3nc(C(=O)NCC[N+]4([O-])CCOCC4)cs3)nc2-c2csc(n2)-c2csc(n2)C(C(O)c2ccccc2)NC(=O)CNC(=O)c2nc(sc2COC)[C@H](C(C)C)NC(=O)c2nc1sc2C (some centres not stated) | 0.5 (≈ 0.399 µM) | 2 (≈ 1.6 µM) | 1 (≈ 0.798 µM) | 1 (≈ 0.798 µM) |
| CNC(=O)C[C@@H]1NC(=O)c2csc(n2)-c2ccc(-c3nc(C(=O)NCCOCCO)cs3)nc2-c2csc(n2)-c2csc(n2)C(C(O)c2ccccc2)NC(=O)CNC(=O)c2nc(sc2COC)[C@H](C(C)C)NC(=O)c2nc1sc2C (some centres not stated) | 0.125 (≈ 0.103 µM) | 0.06 (≈ 0.0495 µM) | 0.25 (≈ 0.206 µM) | 0.06 (≈ 0.0495 µM) |
